Sampled rows, rich in hits. Any-hit rate of the full collection: about 3.4%.
KCC2 mod – KCC2 cotransporter modulators, thallium flux, primary screen, cell-based, HEK293 KCC2, FluoZin-2 fluorescence, MLSMR; KCC2 cells, thallium flux FluoZin-2 fluorescence; B-score of Tl+ flux slope (higher = more flux/activation; lower = inhibition) at 10 µM; 190,000 compounds, 2.2% hits; AID 1456, 2008;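 active = thallium flux slope and its plate-corrected score both differing from the plate sample mean at a set confidence after two filtering rounds, in either direction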;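 note: slope of fluorescence scaled to starting intensity during 10 to 20 s after thallium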
p97 ATPase inh – inhibitors of human p97 ATPase, primary screen, biochemical; Transitional endoplasmic reticulum ATPase (Homo sapiens), P55072; recombinant p97 ATPase, Kinase-Glo ATP luminescence, 3 h; inhibition, % at 8 µM; 220,000 compounds, 0.42% hits; AID 1481, 2009; in the data active = inhibition above about 15%;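 note: 0% = DMSO vehicle and 100% = wells lacking enzyme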
DTT redox prof – compounds producing H2O2 with reducing agent – biochemical, NIH compound library profiling, artefact control for MLSCN library redox annotation, primary screen | 200,000 compounds, 0.03% hits | activation, % at 10 µM | AID 878, 2007 | DTT-dependent redox cycling H2O2, phenol red/HRP absorbance; 100% = 100 µM peroxide control, 0% = buffer;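 active = activation of at least 50% relative to the plate's high and low controls in the primary single-dose screen; inactive = activation below 50%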;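 note: compound incubated with DTT at 0.8 mM final as the reducing agent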
MDM2 E3 inh – MDM2-luciferase reporter signal enhancers, primary screen, MDM2 E3 ligase inhibitor project, cell-based, luminescence, 1536-well; E3 ubiquitin-protein ligase Mdm2 (Homo sapiens), Q00987; cell-based MDM2 ubiquitination luciferase reporter, 2 h; 0 = plate control, 100 = twice control, blank-subtracted; signal enhancement, % at 5 µM; 210,000 compounds, 0.11% hits; AID 1230, 2008;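 active = signal enhancement of 30% or more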;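 note: luminescence tracks abundance of the self-degrading MDM2-luciferase fusion protein; higher signal means inhibition of MDM2 E3 ligase activity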
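test system = mammalian cells stably expressing self-ubiquitinating, self-degrading MDM2 E3–luciferase fusion | quantity = 2000 cells/well | incubation = cell settling 4 h, compound treatment 2 h, both 37 °C | signal = luminescence with SteadyLite reagent, 15 min at room temperature | evaluation = % enhancement relative to plate controls after blank subtraction | benchmarks = plate controls and plate blanks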
PKD1 inh – inhibitors of human PKD1 kinase, biochemical, fluorescence polarization; Serine/threonine-protein kinase D1 (Homo sapiens), Q15139; PKD1 kinase fluorescence polarization assay; inhibition, % (no concentration beside the values); 200,000 compounds, 0.056% hits; in the data active = inhibition above about 50%
Target sequence (Q15139 whole entry, looked up): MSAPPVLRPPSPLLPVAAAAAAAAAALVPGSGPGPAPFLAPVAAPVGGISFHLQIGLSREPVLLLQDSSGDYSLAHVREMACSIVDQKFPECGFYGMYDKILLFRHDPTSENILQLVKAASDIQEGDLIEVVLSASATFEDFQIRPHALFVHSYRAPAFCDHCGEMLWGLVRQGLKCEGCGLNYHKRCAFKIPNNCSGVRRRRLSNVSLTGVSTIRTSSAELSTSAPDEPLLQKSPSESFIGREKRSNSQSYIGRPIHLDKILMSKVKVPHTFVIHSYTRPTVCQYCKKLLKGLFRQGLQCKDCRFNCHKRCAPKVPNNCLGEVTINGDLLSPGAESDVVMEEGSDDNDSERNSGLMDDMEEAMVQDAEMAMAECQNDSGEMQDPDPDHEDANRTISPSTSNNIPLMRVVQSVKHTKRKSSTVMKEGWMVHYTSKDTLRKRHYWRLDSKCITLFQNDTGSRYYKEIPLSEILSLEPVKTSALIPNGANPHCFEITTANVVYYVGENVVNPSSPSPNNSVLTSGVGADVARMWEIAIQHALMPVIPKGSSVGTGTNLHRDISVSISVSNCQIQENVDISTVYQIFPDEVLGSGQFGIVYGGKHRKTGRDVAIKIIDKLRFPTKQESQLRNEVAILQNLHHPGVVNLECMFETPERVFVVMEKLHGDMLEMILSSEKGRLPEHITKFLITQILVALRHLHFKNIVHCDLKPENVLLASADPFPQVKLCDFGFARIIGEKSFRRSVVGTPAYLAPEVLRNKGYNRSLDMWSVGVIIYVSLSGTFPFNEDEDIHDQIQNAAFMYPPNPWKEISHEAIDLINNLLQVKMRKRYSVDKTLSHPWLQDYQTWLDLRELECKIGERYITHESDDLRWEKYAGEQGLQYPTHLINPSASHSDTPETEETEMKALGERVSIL
ROMK primary – ROMK potassium channel modulators, primary screen, cell-based, thallium flux, MLSMR library | ATP-sensitive inward rectifier potassium channel 1 (Homo sapiens), P48048 | B-score at 10 µM | Tet-inducible ROMK, thallium flux fluorescence; actives lie on both sides | 130,000 compounds, 2% hits | AID 1918, 2009;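 active = signal ratio slope over the read window, or its plate-corrected B-score, at least 3 SD from the plate mean, either direction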;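 note: B-score of the F/F0 ratio slope over 7 to 12 s after thallium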
KCC2 secondary – KCC2 modulators in sodium-free buffer, confirmation, cell-based, HEK293 KCC2, thallium flux, secondary assay. 3,700 compounds, 15% hits. FluoZin2 fluorescence; active compounds read high. normalised thallium flux (F/F0 slope) at 10 µM. AID 1713, 2009. shares compounds with KCC2 mod;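 active = thallium flux slope above the same plate's solvent-only control mean plus 3 SD; inconclusive = the two replicate wells disagree; inactive = no significant difference from solvent-only control wells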
KCC2 bumet counter – thallium flux persisting under bumetanide in KCC2 cells, confirmation, counter-screen for KCC2 modulator project, cell-based, HEK293 KCC2, FluoZin2, secondary assay 3 | AID 1714, 2009 | HEK293-KCC2 + bumetanide/ouabain; active compounds read high | normalized thallium flux at 10 µM | shares compounds with KCC2 mod | 3,700 compounds, 49% hits;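 active = thallium entry rate above the same plate's blocked-transporter control wells by more than 3 SD; inconclusive = the two repeat wells disagree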;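 note: raw slope of fluorescence over initial fluorescence between 10 and 20 s after thallium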
KCC2 sec2 – KCC2 modulators without ouabain present, confirmation, cell-based, HEK293 KCC2, thallium flux, FluoZin2, secondary assay 2; shares compounds with KCC2 mod; thallium flux FluoZin2 fluorescence; actives lie on both sides; F/F0 rise rate, 10–20 s post-thallium; normalized thallium flux at 10 µM; 3,700 compounds, 23% hits;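 active = thallium flux slope more than 3 SD above or below the plate's solvent-only control mean, mostly below; inconclusive = the two repeat wells disagreed; inactive = no significant shift from solvent-only controls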;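 note: raw slope with 0.1% DMSO as baseline and bumetanide as block control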
HEK counter1 – thallium flux modulation in parental HEK cells, confirmation, counter-screen for KCC2 modulator project, cell-based, counterscreen 1. shares compounds with KCC2 mod. HEK293 parental cells, thallium flux FluoZin2, ouabain; baseline-ratio fluorescence slope, 10–20 s after thallium. thallium flux rate (normalised fluorescence) at 10 µM. 3,700 compounds, 46% hits;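 active = thallium flux rate significantly above the same plate's solvent-only control wells, beyond their mean plus 3 SD; inconclusive = the two replicate wells gave conflicting results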
KCC2 retest ouab – KCC2 inhibitors and activators, ouabain retest, confirmation, HEK-KCC2 cells; shares compounds with KCC2 mod; HEK293-KCC2, thallium flux FluoZin2 fluorescence; bidirectional: low = inhibitor, high = activator; raw Tl+ flux slope (below DMSO = inhibition, above = activation) at 10 µM; 3,700 compounds, 48% hits;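 active = thallium flux slope beyond 3 SD from same-plate DMSO control mean in most replicates, usually higher, sometimes lower; inconclusive = repeat tests gave conflicting results; inactive = no significant difference from controls in most replicates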;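 note: slope of initial-normalized fluorescence between seconds 10 and 20 after thallium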
HEK293 Tl flux2 – native HEK Tl+ uptake effects, second counter-screen – HEK cells, counterscreen 2, counter-screen for KCC2 modulator project, confirmation; HEK293 parental, thallium flux FluoZin-2 fluorescence slope; 3,700 compounds, 33% hits; AID 1718, 2009; shares compounds with KCC2 mod; thallium flux slope at 10 µM;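 active = thallium flux slope above the same plate's solvent-control mean plus 3 SD in both duplicate wells; inconclusive = duplicate wells that disagreed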;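 note: run without ouabain in cells lacking the KCC2 cotransporter; slope of fluorescence scaled to its starting value between 10 and 20 s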
* marks the source's active call; other numbers are inactive results.

What do the screens show for `O=C(Nc1nnc(C2CC2)o1)c1ccc(S(=O)(=O)N2CCCc3ccccc32)cc1`?
KCC2 mod: 4.4*; DTT redox prof: -1; MDM2 E3 inh: -11; PKD1 inh: -13; KCC2 secondary: 0.012*; KCC2 bumet counter: 0.025*; KCC2 sec2: 0.032; HEK counter1: 0.012*; KCC2 retest ouab: inconclusive; HEK293 Tl flux2: 0.011

Results for CCn1c(-c2cc(-c3ccc(C)cc3)nc3ccccc23)n[nH]c1=S ?
KCC2 mod: 7.9*; p97 ATPase inh: -2; DTT redox prof: -1; MDM2 E3 inh: -19; PKD1 inh: 2; ROMK primary: 0.0011; KCC2 secondary: inconclusive; KCC2 bumet counter: 0.049*; KCC2 sec2: 0.036; HEK counter1: 0.015*; KCC2 retest ouab: 0.039*; HEK293 Tl flux2: 0.017*

How did Cc1nc2cc(C(=O)N3c4ccccc4CC3C)ccc2s1 (centres undefined) do in these assays?
p97 ATPase inh: 5; DTT redox prof: -1; MDM2 E3 inh: 10; PKD1 inh: -6; KCC2 secondary: inconclusive; KCC2 bumet counter: 0.0058; KCC2 sec2: 0.029; HEK counter1: 0.0066; KCC2 retest ouab: 0.02*; HEK293 Tl flux2: inconclusive

How did CC(=O)Nc1ccccc1O do in these assays?
KCC2 mod: 0.64; p97 ATPase inh: 11; DTT redox prof: 0; PKD1 inh: -8

How did COc1ccccc1C(=O)NNC(=O)c1ccccc1F do in these assays?
KCC2 mod: -0.16; p97 ATPase inh: 1; DTT redox prof: 0; MDM2 E3 inh: -8; PKD1 inh: -5

What do the screens show for `COc1ccc(Nc2nc(-c3ccc(OC)cc3)c(CCC(=O)O)s2)cc1`?
KCC2 mod: -2.9; p97 ATPase inh: 9; MDM2 E3 inh: -11

How did CCc1cc[n+](CC(=O)Nc2ccc(Cl)cc2Cl)cc1 do in these assays?
KCC2 mod: -0.8; p97 ATPase inh: 3; DTT redox prof: -2; MDM2 E3 inh: -11; PKD1 inh: 1; ROMK primary: 1.1

Results for NS(=O)(=O)c1ccc2c(c1)C1C=CCC1C(C1CC=CCC1)N2 (centres undefined) ?
KCC2 mod: 4.7*; p97 ATPase inh: 8; DTT redox prof: 0; MDM2 E3 inh: -4; PKD1 inh: 2; ROMK primary: -0.63; KCC2 secondary: 0.0078; KCC2 bumet counter: 0.0059; KCC2 sec2: 0.033; HEK counter1: 0.0076; KCC2 retest ouab: 0.021; HEK293 Tl flux2: 0.01

How did CCC1=NN2C(=N)/C(=C\c3cccn3-c3ccc(C)cc3C)C(=O)N=C2S1 do in these assays?
KCC2 mod: 8.6*; p97 ATPase inh: 3; DTT redox prof: 0; MDM2 E3 inh: -7; PKD1 inh: -3; ROMK primary: 1.8; KCC2 secondary: 0.011; KCC2 bumet counter: 0.055*; KCC2 sec2: 0.035; HEK counter1: 0.02*; KCC2 retest ouab: 0.04*; HEK293 Tl flux2: inconclusive

How did CCc1c(C)[nH]c2ccccc2c1=O do in these assays?
KCC2 mod: 7.6*; p97 ATPase inh: -5; DTT redox prof: 0; MDM2 E3 inh: -9; PKD1 inh: 5; ROMK primary: 0.35; KCC2 secondary: 0.0069; KCC2 bumet counter: inconclusive; KCC2 sec2: 0.027; HEK counter1: 0.0077; KCC2 retest ouab: 0.019; HEK293 Tl flux2: 0.01

Results for CCOC(=O)C(=CNc1ccc(OC)cc1[N+](=O)[O-])C(=O)OCC ?
p97 ATPase inh: 1; MDM2 E3 inh: -5

How did CCn1c(SCC(=O)c2ccc3ccccc3c2)nnc1-c1ccco1 do in these assays?
KCC2 mod: -4.1; p97 ATPase inh: 3; DTT redox prof: 0; MDM2 E3 inh: -2; PKD1 inh: -9; ROMK primary: -0.027

What do the screens show for `CCOc1cc(/C=C2\N=C(SC)SC2=O)cc([N+](=O)[O-])c1OC(C)=O`?
p97 ATPase inh: 4; DTT redox prof: 0; MDM2 E3 inh: -10; PKD1 inh: -5; ROMK primary: 0.02; KCC2 secondary: inconclusive; KCC2 bumet counter: 0.0056*; KCC2 sec2: inconclusive; HEK counter1: 0.007; KCC2 retest ouab: 0.018; HEK293 Tl flux2: 0.0099

How did O=c1c2ccc(Cl)cc2[nH]c(=S)n1Cc1cccnc1 do in these assays?
KCC2 mod: 3.6*; p97 ATPase inh: -6; DTT redox prof: -5; MDM2 E3 inh: -10; PKD1 inh: 1; KCC2 secondary: 0.013*; KCC2 bumet counter: 0.03*; KCC2 sec2: 0.035; HEK counter1: 0.015*; KCC2 retest ouab: 0.028; HEK293 Tl flux2: 0.011*
